Test [1] can be described thus: Cytotoxicity against drug-resistant human KB31 cells after 72 hrs by MTS reduction assay. The test is classed as functional, cell-based. To be noted: KB 3-1, 72 h, in the assay text read “drug-sensitive” for “drug-resistant”. Put shortly: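 KB-3-1 cells grown as monolayers in DMEM with 10% FBS at 37 °C and 5% CO2, harvested by trypsin at 70-80% confluence and seeded at 4 × 10^3/well for 24 h. Dilutions of DMSO stock in medium were added (DMSO ≤0.25% final, also in controls), six wells per concentration, for 72 h. Viable cells were read by MTS/PMS, 50 min, A492. IC50 came from three passages.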
On the technique in general: Formazan colour is commonly taken as a measure of viable cells.

Test [2] can be described thus: Cytotoxicity against multidrug-resistant human KBV1 cells after 72 hrs by MTS reduction assay. The format is functional, cell-based. The note with it: KB-V1, 72 h. Put shortly:
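KB-V1 multidrug-resistant line (P-170 glycoprotein) kept without vinblastine, using passages 5-15, in DMEM/10% FBS at 37 °C and 5% CO2. Cells were trypsinized at 60-70% confluence and seeded at 7 × 10^3/well for 24 h. Compound was added in medium (DMSO ≤0.25%), six replicates per concentration, for 72 h. Read-out was MTS/PMS, 50 min, A492. IC50 came from three separate passages.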

The nature of test [3]: Resistance index, ratio of IC50 for human KBV1 cells to IC50 for human KB31 cells. The test is classed as functional. Put shortly:
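Ratio of the IC50 in KB-V1 cells to the IC50 in parental KB-3-1 cells, each from a 72-h MTS/PMS proliferation assay (A492) run in parallel under the same dosing conditions (DMSO ≤0.25%, six replicates per concentration, three separate determinations).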

SMILES strings stand for the structures. A value given as a limit tells only on which side of the number the result lay.

Experimental findings from ChEMBL document CHEMBL1142555, “Cytotoxic activity of some phenanthroindolizidine N-oxide alkaloids from Cynanchum vincetoxicum” (J Nat Prod, 2000) are described below.

A word on the IC50: it is the concentration that inhibits the measured activity by half. A low value points to inhibition by little substance.

With `COc1ccc2c3c(c4cc(OC)c(OC)cc4c2c1)C[C@H]1CCC[N+]1([O-])C3` (stereo not given in full), the half-maximal inhibitory concentration (IC50) in test [1] was 0.11 µM; in test [2], 0.16 µM.
For `COc1ccc2c3c(c4cc(OC)c(OC)cc4c2c1)[C@@H](O)[C@H]1CCC[N+]1([O-])C3` (stereo not given in full), the results for the IC50 in test [1] and in test [2] were 0.1 µM and 0.16 µM, respectively.
Regarding `COc1ccc(C2=C(c3ccc(OC)c(OC)c3)C[C@H]3CCC[N+]3([O-])C2)cc1` (stereo not given in full), the results for the 50% inhibitory concentration (IC50) in test [1] and in test [2] were 2.55 µM and 3.3 µM, respectively.
For the compound `COC(=O)c1ccccc1-c1c2ccc(=N)cc-2oc2cc(N)ccc12.Cl` [RHODAMINE123], the values for the IC50 in test [1] and in test [2] were 1.4 µM and more than 500 µM, respectively. For the same compound, the Ratio in test [3] is 500.
With `CC[C@]1(O)C[C@@H]2CN(CCc3c([nH]c4ccccc34)[C@@](C(=O)OC)(c3cc4c(cc3OC)N(C)[C@H]3[C@@](O)(C(=O)OC)[C@H](OC(C)=O)[C@]5(CC)C=CCN6CC[C@]43[C@@H]65)C2)C1` [VINBLASTINE], in test [3], the Ratio is listed as 210.
